According to ChEMBL document CHEMBL1132494, “Bisphosphonate prodrugs: synthesis and in vitro evaluation of novel acyloxyalkyl esters of clodronic acid” (J Med Chem, 1999):

Key:
[1] = (§1) Hydrolysis half life against 10% rabbit liver homogenate was determined.; assay type: ADME, organism-based, Oryctolagus cuniculus
Procedure, shortened: (§2)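 Rabbit liver homogenized in ~4 vol isotonic phosphate buffer pH 7.4, spun 9000g 90 min 4 °C, supernatant stored −80 °C. Compound in 1 vol isotonic buffer plus 1 vol preheated 20% homogenate (10% final; initial 1.6–1.8 mM), 37 °C. Samples methanol-deproteinized and analysed by HPLC; kobs and t1/2 derived.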

[2] = Binding affinity (Kobs) at a pH 7.4 against 50 mM phosphate buffer was determined.
Procedure, shortened: (§3)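 Chemical hydrolysis: compound (initial 0.9–1.8 mM) in preheated 50 mM phosphate buffer, μ = 0.15, pH 5.0 or 7.4, held at 37 °C. Samples taken at intervals and analysed by HPLC; kobs and t1/2 derived.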

[3] = Hydrolysis half life at pH 7.4 against 50 mM phosphate buffer was determined.; assay type: ADME; procedure, shortened: as §3
[4] = Apparent partition coefficients was determined at a pH 7.4 by using the capacity factors of RP-HPLC.; assay type: physicochemical; details: octanol/water
Procedure, shortened: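 Tetraester log Papp estimated from RP-HPLC capacity factors (k'); C8 reversed-phase column, mobile phase 20 mM phosphate buffer pH 6.0/methanol 30:70 v/v; value reported for pH 7.4.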

[5] = organism: Oryctolagus cuniculus; experiment: Binding constant (Kobs) against 10% rabbit liver homogenate was determined.; assay type: ADME; procedure, shortened: as §2
[6] = Binding affinity (Kobs) at a pH 5.0 against 50 mM phosphate buffer was determined.; procedure, shortened: as §3
[7] = Hydrolysis half life against 80% human serum was determined.; assay type: ADME
Procedure, shortened: (§4)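 Compound dissolved in 1 vol phosphate buffer (50 mM, μ = 0.15, pH 7.4, 37 °C), then 4 vol preheated human serum added (80% serum; initial 1.4–1.7 mM); 37 °C water bath. Samples taken at intervals, deproteinized with equal volume methanol, centrifuged; supernatant dried and redissolved in mobile-phase buffer, or injected directly if labile. HPLC; kobs and t1/2 derived.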

[8] = organism: Homo sapiens; experiment: Binding affinity (Kobs) against 80% human Serum esterase was determined; procedure, shortened: as §4
[9] = Hydrolysis half life at pH 5.0 against 50 mM phosphate buffer was determined.; assay type: ADME; procedure, shortened: as §3
[10] = as §1; assay type: tissue-based; procedure, shortened: as §2

chromatographic logD [4]	k obs [6] [s⁻¹]	half-life [7] [min]	k obs [8] [s⁻¹]	half-life [9] [min]	Structure (SMILES)	half-life [1] [min]	k obs [2] [s⁻¹]	half-life [3] [min]	K obs [5] [min⁻¹]	T1/2 [10] [min]
7.4					CC(C)(C)C(=O)OCOP(=O)(OCOC(=O)C(C)(C)C)C(Cl)(Cl)P(=O)(OCOC(=O)C(C)(C)C)OCOC(=O)C(C)(C)C					
1.56	0.000117	78	0.000149	99	CC(C)(C)C(=O)OCOP(=O)(O)C(Cl)(Cl)P(=O)(OCOC(=O)C(C)(C)C)OCOC(=O)C(C)(C)C		0.000113	102	0.65	1.1

Structure (SMILES)	chromatographic logD [4]	k obs [6] [s⁻¹]	half-life [7] [min]	k obs [8] [s⁻¹]	half-life [9] [min]	half-life [1] [min]	k obs [2] [s⁻¹]	half-life [3] [min]	K obs [5] [min⁻¹]	T1/2 [10] [min]
C1CCNCC1.C1CCNCC1.CC(C)(C)C(=O)OCOP(=O)(O)C(Cl)(Cl)P(=O)(O)OCOC(=O)C(C)(C)C	-2.13					14	1.67e-07	47	0.51	
